Experimental findings from ChEMBL document CHEMBL1799921, “3-(1,3,4-Thiadiazole-2-yl)quinoline derivatives: synthesis, characterization and anti-microbial activity” (Eur J Med Chem, 2011) are described below.

The test system of experiment [1] is Streptococcus pyogenes. Kind of experiment: Antibacterial activity against Streptococcus pyogenes after 18 hrs by macro-dilution test. Format: functional. In a few lines:
(§1)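 Tube macro-dilution. Compounds in DMSO serially diluted to final […]. 24 h old inoculum added to each tube. Standard inoculum […]. Incubated 18 h at 37 °C. MIC is the lowest concentration with no visible growth, read visually. DMSO negative and amoxicillin positive controls.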

The subject of experiment [2] is Salmonella typhimurium. As to the kind of experiment: Antibacterial activity against Salmonella Typhimurium measured at MIC after 18 hrs by halo zone test. In kind it is functional, Salmonella enterica subsp. enterica serovar Typhimurium. A digest of the protocol: (§2)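 Disk diffusion. Strains subcultured 18 h at 37 °C in BHI, then suspended in saline by McFarland to about 10⁵ CFU/mL. Suspension mixed 1:1 with antibiotic agar at 40 °C and plated. 6.0 mm paper disks loaded with dilutions from a DMSO stock (1 mg per 100 of DMSO). Incubated 18 h at 36 °C. Inhibition zone (mm) measured at the MIC. Amoxicillin and DMSO disks as controls.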

The subject of experiment [3] is Escherichia coli. As to the kind of experiment: Antibacterial activity against Escherichia coli after 18 hrs by macro-dilution test. In kind it is functional. A digest of the protocol:
as §1

For experiment [4], the system named is Staphylococcus aureus. Kind of experiment: Antibacterial activity against Staphylococcus aureus after 18 hrs by macro-dilution test. Format: functional. In a few lines: as §1
For experiment [5], the system named is Salmonella typhimurium. As to the kind of experiment: Antibacterial activity against Salmonella Typhimurium after 18 hrs by macro-dilution test. Format: functional, Salmonella enterica subsp. enterica serovar Typhimurium. Conditions: Salmonella enterica. A digest of the protocol: as §1
The test system of experiment [6] is Staphylococcus aureus. Kind of experiment: Antibacterial activity against Staphylococcus aureus measured at MIC after 18 hrs by halo zone test. In kind it is functional. A digest of the protocol:
as §2

The test system of experiment [7] is Escherichia coli. As to the kind of experiment: Antibacterial activity against Escherichia coli measured at MIC after 18 hrs by halo zone test. In kind it is functional. A digest of the protocol:
as §2

Experiment [8] relates to Streptococcus pyogenes. As to the kind of experiment: Antibacterial activity against Streptococcus pyogenes measured at MIC after 18 hrs by halo zone test. Format: functional. In a few lines:
as §2

Values after ≈ are worked out from the molar mass of the structure shown.

`CC(=O)N1N=C(N(C(C)=O)C2CCCCC2)SC1c1cc2ccccc2nc1Cl` (stereo not given): the MIC (usually the lowest concentration that inhibits growth of the organism) was 256 µg/mL (≈ 594 µM) against Streptococcus pyogenes [1], 128 µg/mL (≈ 297 µM) in the experiment with Escherichia coli [3], 256 µg/mL (≈ 594 µM) with Staphylococcus aureus [4] and 64 µg/mL (≈ 149 µM) with Salmonella typhimurium [5]. The “inhibition zone (IZ)” value with Salmonella typhimurium [2] was 14.59 mm; with Staphylococcus aureus [6], 14.03 mm; in the experiment with Escherichia coli [7], 15.63 mm; with Streptococcus pyogenes [8] it was 17.38 mm.

As to `CC(=O)N1N=C(N(C(C)=O)C2CCCCCCC2)SC1c1cc2ccccc2nc1Cl` (stereo not given), the MIC turned out to be 128 µg/mL (≈ 279 µM) with Streptococcus pyogenes [1], 256 µg/mL (≈ 558 µM) against Escherichia coli [3], 128 µg/mL (≈ 279 µM) in the experiment on Staphylococcus aureus [4] and 64 µg/mL (≈ 139 µM) in the experiment with Salmonella typhimurium [5]. Further, the “inhibition zone (IZ)” value is listed as 18.82 mm in the experiment on Salmonella typhimurium [2], 14.57 mm in the experiment with Staphylococcus aureus [6], 17.86 mm in the experiment with Escherichia coli [7] and 14.33 mm in the experiment with Streptococcus pyogenes [8].

For `CC(=O)N(C1=NN(C(C)=O)C(c2cc3ccccc3nc2Cl)S1)c1ccc([N+](=O)[O-])cc1` (stereo not given), the MIC in the experiment with Streptococcus pyogenes [1], against Escherichia coli [3], with Staphylococcus aureus [4] and with Salmonella typhimurium [5] was 64 µg/mL (≈ 136 µM) throughout. The “inhibition zone (IZ)” value in the experiment with Salmonella typhimurium [2] was 17.03 mm; in the experiment with Staphylococcus aureus [6], 14.29 mm; in the experiment on Escherichia coli [7], 14.34 mm; in the experiment on Streptococcus pyogenes [8], 14.92 mm.

In the case of `CC(=O)NC1=NN(C(C)=O)C(c2cc3cccc(C)c3nc2Cl)S1` (stereo not given), the MIC against Streptococcus pyogenes [1] was 64 µg/mL (≈ 176 µM); in the experiment on Escherichia coli [3], 256 µg/mL (≈ 706 µM); in the experiment on Staphylococcus aureus [4], 64 µg/mL (≈ 176 µM); with Salmonella typhimurium [5] it was 256 µg/mL (≈ 706 µM). For the same molecule, the “inhibition zone (IZ)” value in the experiment with Salmonella typhimurium [2] stood at 18.08 mm; with Staphylococcus aureus [6], 13.66 mm; with Escherichia coli [7], 18.34 mm; in the experiment with Streptococcus pyogenes [8], 16.77 mm.

Turning to `CC(=O)N1N=C(N(C(C)=O)C2CCCC2)SC1c1cc2cccc(C)c2nc1Cl` (stereo not given), the MIC in the experiment on Streptococcus pyogenes [1] turned out to be 64 µg/mL (≈ 149 µM); in the experiment with Escherichia coli [3] it was 128 µg/mL (≈ 297 µM); in the experiment with Staphylococcus aureus [4], 128 µg/mL (≈ 297 µM); against Salmonella typhimurium [5] it was 128 µg/mL (≈ 297 µM). Further, the “inhibition zone (IZ)” value with Salmonella typhimurium [2] stood at 15.13 mm; in the experiment with Staphylococcus aureus [6], 19 mm; in the experiment on Escherichia coli [7], 16.08 mm; in the experiment with Streptococcus pyogenes [8] it was 17.71 mm.

`CC(=O)N1N=C(N(C(C)=O)C2CCCCC2)SC1c1cc2cccc(C)c2nc1Cl` (stereo not given): the MIC in the experiment with Streptococcus pyogenes [1] came out at 128 µg/mL (≈ 288 µM); against Escherichia coli [3], 256 µg/mL (≈ 575 µM); against Staphylococcus aureus [4], 128 µg/mL (≈ 288 µM); in the experiment on Salmonella typhimurium [5] it was 256 µg/mL (≈ 575 µM). In addition, the “inhibition zone (IZ)” value stood at 12.01 mm with Salmonella typhimurium [2], 15.42 mm in the experiment with Staphylococcus aureus [6], 16.75 mm in the experiment with Escherichia coli [7] and 13.09 mm in the experiment on Streptococcus pyogenes [8].

Turning to `CC(=O)N1N=C(N(C(C)=O)C2CCCCCCC2)SC1c1cc2cccc(C)c2nc1Cl` (stereo not given), the MIC against Streptococcus pyogenes [1] was found to be 256 µg/mL (≈ 541 µM); in the experiment with Escherichia coli [3] it was 256 µg/mL (≈ 541 µM); against Staphylococcus aureus [4], 256 µg/mL (≈ 541 µM); in the experiment on Salmonella typhimurium [5], 128 µg/mL (≈ 271 µM). Moreover, the “inhibition zone (IZ)” value is recorded as 17.84 mm in the experiment with Salmonella typhimurium [2], 18.77 mm in the experiment with Staphylococcus aureus [6], 19 mm with Escherichia coli [7] and 15.45 mm in the experiment with Streptococcus pyogenes [8].

Turning to `CC(=O)N(C1=NN(C(C)=O)C(c2cc3cccc(C)c3nc2Cl)S1)c1ccc(C)cc1` (stereo not given), the MIC against Streptococcus pyogenes [1], with Escherichia coli [3], with Staphylococcus aureus [4] and in the experiment on Salmonella typhimurium [5] was 64 µg/mL (≈ 141 µM) in each case. The “inhibition zone (IZ)” value with Salmonella typhimurium [2] is 17.27 mm; in the experiment on Staphylococcus aureus [6], 18.92 mm; with Escherichia coli [7], 18.16 mm; in the experiment on Streptococcus pyogenes [8], 18.32 mm.

`CC(=O)N(C1=NN(C(C)=O)C(c2cc3cccc(C)c3nc2Cl)S1)c1ccc([N+](=O)[O-])cc1` (stereo not given): the MIC with Streptococcus pyogenes [1], in the experiment on Escherichia coli [3], against Staphylococcus aureus [4] and with Salmonella typhimurium [5] was 64 µg/mL (≈ 132 µM) in each case. For the same molecule, the “inhibition zone (IZ)” value in the experiment on Salmonella typhimurium [2] turned out to be 19.16 mm; in the experiment with Staphylococcus aureus [6], 16.54 mm; in the experiment on Escherichia coli [7], 13.03 mm; in the experiment on Streptococcus pyogenes [8], 15.27 mm.

As to `CC1(C)S[C@@H]2[C@H](NC(=O)[C@H](N)c3ccc(O)cc3)C(=O)N2[C@H]1C(=O)O` [AMOXICILLIN], the MIC against Streptococcus pyogenes [1], with Escherichia coli [3], against Staphylococcus aureus [4] and with Salmonella typhimurium [5] was 32 µg/mL (≈ 87.6 µM) throughout. Moreover, the “inhibition zone (IZ)” value in the experiment on Salmonella typhimurium [2] was 21.82 mm; in the experiment on Staphylococcus aureus [6], 20.85 mm; in the experiment on Escherichia coli [7], 22.05 mm; with Streptococcus pyogenes [8], 19.57 mm.
